CHRM1 antagonist: antagonists of human M1 muscarinic receptor; inhibition, % at 3 µM; CHO-K1 hM1, Fluo-8 calcium fluorescence, ACh EC80 antagonist; actives 1.3% (n = 360,000); P11229;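 active means percent inhibition above its own plate's cutoff, namely the mean of that plate's compound wells plus 3 SD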;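 further: peak over basal fluorescence ratio during 140 s after agonist addition; 0% = ACh EC80 plus DMSO and 100% = DMSO alone without agonist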
CHRM5 agonist: CHRM5 agonism in calcium assay. P08912. CHO-K1 hM5 cells, Fluo-8 calcium fluorescence; 0% DMSO wells, 100% maximal acetylcholine response. activation, % at 3 µM. actives 0.19% (n = 360,000). AID 624037;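 active means activation above the run's mean over test compounds plus 3 SD, cut at about 23% in these data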;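 further: signal is peak over basal fluorescence ratio across the kinetic read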
Target sequence (P08912 whole entry, looked up): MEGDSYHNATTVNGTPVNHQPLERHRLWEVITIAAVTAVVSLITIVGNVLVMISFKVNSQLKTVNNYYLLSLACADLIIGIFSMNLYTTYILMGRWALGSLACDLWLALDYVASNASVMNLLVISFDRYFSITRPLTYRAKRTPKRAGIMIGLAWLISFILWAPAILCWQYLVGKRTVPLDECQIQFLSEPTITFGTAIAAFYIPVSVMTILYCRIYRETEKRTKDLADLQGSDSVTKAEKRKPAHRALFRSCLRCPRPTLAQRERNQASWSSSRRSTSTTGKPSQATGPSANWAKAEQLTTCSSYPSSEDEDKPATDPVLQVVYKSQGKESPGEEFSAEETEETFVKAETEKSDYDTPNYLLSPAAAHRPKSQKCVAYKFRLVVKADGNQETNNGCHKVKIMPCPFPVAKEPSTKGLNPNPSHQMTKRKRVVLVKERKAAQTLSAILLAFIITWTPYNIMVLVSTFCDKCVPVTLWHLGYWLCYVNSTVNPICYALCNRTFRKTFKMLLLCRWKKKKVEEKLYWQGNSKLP
CHRM1 agonist: human M1 muscarinic receptor agonism; actives 0.33% (n = 360,000); AID 588814; activation, % at 3 µM; P11229; CHO-K1 hM1, Fluo-8 calcium fluorescence, agonist mode; 0% DMSO, 100% acetylcholine EC100;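 active means activation above the run's mean compound activation plus 3 SD, cut at about 16% in these data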;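 further: peak over basal fluorescence ratio within a 140 s kinetic read after compound addition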
M5 antag: CHRM5 antagonism in calcium assay | CHO-hM5 cells, Fluo-8 calcium fluorescence, ACh EC80 | actives 0.59% (n = 360,000) | inhibition, % at 3 µM | P08912;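 active means inhibition above a per-plate cutoff, the mean of that plate's test compounds plus 3 SD, cut at about 27% in these data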;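 further: 0% = acetylcholine EC80 with DMSO and 100% = DMSO without agonist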
M1 PAM: positive allosteric modulators of human M1 muscarinic receptor; activation, % at 3 µM; actives 0.088% (n = 360,000); P11229; CHO-K1 hM1, Fluo-8 calcium fluorescence, ACh EC20; 0% = ACh EC20, 100% = maximal ACh; in the data active means activation above about 19%, passing the limit was not always enough
M5 PAM: positive allosteric modulators of human muscarinic M5 receptor | P08912 | CHO-K1 hM5, Fluo-8 calcium, ACh EC20 PAM; 0% = ACh EC20, 100% = ACh EC100 | activation, % at 3 µM | actives 0.3% (n = 360,000) | AID 624038;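 active means activation above the run cutoff, the mean activation of all test compounds plus 3 SD, cut at about 18% in these data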
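Replicates: One well per compound, no replicates | System: Human M5 receptor in CHO-K1 cells | Benchmarks: Low control EC20 acetylcholine (0%), high control EC100 acetylcholine (100%) | Probe or stimulus: Acetylcholine, EC20 level | Times: Fluo-8 loading 80 min at 37 °C plus 30 min room temperature | Signal: Intracellular calcium via Fluo-8 fluorescence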
* marks the source's active call; other numbers are inactive results; . = not tested or not shown. An excerpt weighted towards active compounds, which were near 2% of everything screened.

SMILES | CHRM1 antagonist | CHRM5 agonist | CHRM1 agonist | M5 antag | M1 PAM | M5 PAM
O=[N+]([O-])c1ccc(N2CCN(C(=S)NCc3ccc(Cl)cc3)CC2)cc1 | 37* | 2 | 0 | 29* | -10 | -20
CCOC(=O)c1sc2nc(NC(=O)C3CC3)sc2c1C | -8 | 2 | -1 | 7 | 7 | -7
CC(C)(O)C#Cc1ccc(CN2CCN(C3CCCC3)C(CCO)C2)cc1 (stereo not given) | 53* | -15 | -7 | -2 | -22 | 7
CCC(=O)N1CCN(c2ccccc2NC(=O)COc2cc(C)ccc2C(C)C)CC1 | 22 | 0 | -4 | 27* | -10 | -14
CC(C)CCNC(=O)C1(C)CCN1Cc1ccc(-c2ccccn2)cc1 (stereo not given) | -2 | -2 | -9 | 3 | -6 | -8
Cc1cc(C)cc(NC(=S)N2C3CCCC2CC(NC(=O)C2CC2)C3)c1 (stereo not given) | 27* | -7 | -11 | 6 | -22 | -1
CCN(CC)c1ccc(/C=C/C(=O)c2ccc(Br)cc2)cc1 | 79* | 113* | 171* | 67* | -24 | -18
COc1ccc(CN2C[C@@H](CO)O[C@@H](n3cnc4c(N(C)C)ncnc43)C2)cc1 | -12 | 1 | -1 | 1 | 6 | -5
CCN(CC)c1nc(C=Cc2ccc(N(C)C)cc2)c2nccnc2n1 | 46* | 31* | 33* | 50* | -15 | -13
COc1cccc(NC(=O)c2ccccc2Oc2ccccc2)c1 | 7 | -4 | -5 | 7 | -5 | -1
CCOc1cc(/C=C2\SC(=O)N(CC(=O)Nc3ccccc3F)C2=O)cc([N+](=O)[O-])c1O | 7 | 0 | -1 | -1 | 7 | 23*
Cc1cccc(C(C)(C)C)c1OCCCCN1CCCC1 | -4 | -10 | 16* | -8 | -3 | 6
OC1(CC#CCN2CCCCC2)c2ccccc2-c2ccccc21 | 55* | -20 | -7 | 11 | -27 | -18
Brc1ccc2nc(-c3ccco3)c(CC3CCCCC3)n2c1 | -31 | 2 | 8 | 4 | 16 | -4
O=[N+]([O-])c1ccc(Sc2ccccn2)nc1 | 9 | -2 | -3 | 6 | -2 | 0
CC(C)(C)OC(=O)CC(S(=O)(=O)c1ccccc1)S(=O)(=O)c1ccccc1 | -13 | 0 | -1 | 3 | 8 | 3
CC(C)N(C(=O)COC(=O)c1cc(Cl)cc(Cl)c1N)C(C)C | -3 | -7 | -7 | 27* | -6 | -15
CCOC(=O)/C=c1\s/c(=C(\C#N)C(=O)NC)n(-c2ccccc2)c1=O | -7 | -2 | 0 | -12 | 10 | 23*
Oc1ccc(Cl)cc1C1=NNC(c2cc(Br)cc3c2OCOC3)C1 (stereo not given) | -4 | 4 | -2 | -2 | 13 | 21*
COc1ccc(C2C(C#N)=C(N)Oc3cc(O)ccc32)cc1OC (stereo not given) | -7 | -1 | -1 | -10 | 6 | -2
COc1nc(N)c(C#N)c(-c2ccc(N(C)CCC#N)cc2)c1C#N | 37 | 13 | 4 | 15 | -15 | -25
CCC1CCCCN1Cc1ccc(CNC(=O)CCc2nnc3ccc(N4CCCCC4)nn23)o1 (stereo not given) | 43* | -11 | -6 | 1 | -17 | 2
CCCCCc1c(-c2ccccc2OC)ncn1CCc1ccccc1OC | . | 4 | . | 32* | . | -23
CCOC(=O)[C@]12CCC=C1N(Cc1ccccc1)C(=O)[C@H](CC(=O)NCC1CCCCC1)C2 | . | -3 | . | -6 | . | 4
COc1ccc(-n2nnnc2C2c3ccccc3C(=O)N2C2CCN(Cc3ccccc3)CC2)cc1 (stereo not given) | . | -2 | . | -1 | . | 0
SMILES | CHRM1 antagonist | CHRM5 agonist | CHRM1 agonist | M5 antag | M1 PAM | M5 PAM
c1ccc2c(c1)ncn2CCN1CCCCC1 | -22 | -6 | -6 | -11 | 4 | 20*
c1ccc(OCCN2CCN(C(c3ccccc3)c3ccccc3)CC2)cc1 | 52* | -22 | -8 | 14 | -25 | -34
Clc1ccccc1OCCN1CCC(Cc2ccccc2)CC1 | 30* | -14 | -3 | 9 | -14 | -11
COc1ccc(NC(=S)N2CCC3CC2c2c(Cl)cccc23)c(OC)c1 (stereo not given) | 1 | 0 | -1 | -1 | -5 | -5
O=C(Nc1cc(F)c(Br)cc1F)c1ccc(Cl)cc1 | 39* | 1 | -3 | 24 | -18 | -33
O=C(Nc1ccc(Nc2ccccc2)cc1)c1ccc(Br)cc1 | -10 | 1 | -2 | 3 | 4 | -4
CCN(CC)CC(C)(C)COC(=O)c1oc2ccccc2c1C | 32* | -14 | -7 | -4 | -22 | 3
CC(NC(=O)[C@H](C)NC(=O)[C@@H]1CSC2c3ccccc3C(=O)N21)c1ccccc1 (stereo not given in full) | -12 | 2 | 0 | -3 | 8 | 4
O=C(NNC(=O)c1ccncc1)Nc1ccc(N=Nc2ccccc2)cc1 | -13 | 22 | 18* | 11 | 15 | -5
CC(CN1CCN(CCOCCO)CC1)CN1c2ccccc2Sc2ccc(Cl)cc21 (stereo not given) | 56* | 2 | 0 | 13 | -28 | -19
S=C1NCN(Cc2ccco2)CN1 | 10 | 5 | 1 | -5 | -6 | 23*
CCOCc1nnc(NC(=O)C2c3ccccc3Oc3ccccc32)s1 | 12 | 28* | 6 | 1 | -13 | -1
COc1ccc(NC(=O)Nc2cccc3c2O[C@H](CN(C)C(=O)Nc2ccc4c(c2)OCO4)[C@@H](C)CN([C@H](C)CO)C3=O)cc1 | 33* | 3 | -4 | 23 | -23 | -28
Cc1ccc2nc(-c3ccccc3)c(Cc3ccsc3)n2c1 | . | -4 | . | 7 | . | 2
Cc1ccc(C(=O)N/C(=C\c2ccco2)C(=O)NCCN2CCCCC2)cc1C | -3 | -3 | -6 | 15 | 6 | -1
CC(C)C[C@@H](CN)NC(=O)c1nc[nH]c1C(=O)N[C@@H](C)C(=O)CNC[C@H](C)NC(=O)c1nc[nH]c1C(=O)N[C@@H](Cc1ccccc1)C(=O)O | -1 | 1 | -6 | -3 | -2 | 1
O=C(NCCCN1CCC(Cc2ccccc2)CC1)c1ccc(CS(=O)c2ccccc2Cl)o1 (stereo not given) | 50* | -2 | -7 | 23 | -24 | -19
CC1(C(=O)O)CCCN1C(=O)c1cc2ccccc2s1 (stereo not given) | -14 | 1 | -1 | -1 | 6 | 0
CCN(CC)CCNC(=O)CNC(=O)c1nn(-c2ccc(OC)cc2)c(=O)c2ccccc12 | -19 | -5 | -11 | -4 | 13 | 5
CN1CCN(c2nc3cc(N4CCOCC4)ccc3s2)CC1 | 1 | 1 | -4 | -1 | 0 | 0

Screening results as filed in PubChem.
